Experimental data: ChEMBL document CHEMBL2331324, “Synthesis and biological evaluation of guanidino analogues of roscovitine” (Eur J Med Chem, 2013)

Legend:
[1] = molecular target: Serine/threonine-protein kinase PAK 4 (Homo sapiens) (UniProt O96013); assay: Inhibition of recombinant PAK4 (unknown origin) assessed as residual activity using [gamma-33P]ATP as substrate at 1 uM
Procedure, shortened: (§1)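 Selectivity panel run under previously published conditions. Screened at 1 μM in duplicate. Reactions started with [γ-33P]ATP (800 cpm/pmol) at 5, 20 or 50 μM, chosen to be at or below each enzyme's ATP Km. Stopped with phosphoric acid, spotted onto P81 filters. Result expressed as residual kinase activity.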

[2] = molecular target: Serine/threonine-protein kinase PAK 2 (Homo sapiens) (UniProt Q13177); assay: Inhibition of recombinant PAK2 (unknown origin) assessed as residual activity using [gamma-33P]ATP as substrate at 1 uM; procedure, shortened: as §1
[3] = molecular target: Mitogen-activated protein kinase 11 (Homo sapiens) (UniProt Q15759); assay: Inhibition of recombinant p38 MAPKbeta (unknown origin) assessed as residual activity using [gamma-33P]ATP as substrate at 1 uM
Procedure, shortened: (§2)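 Kinase panel screen with each compound at 1 µM, in duplicate. Reactions were started with [γ-33P]ATP (800 cpm/pmol) at 5, 20 or 50 µM, chosen per enzyme to be at or below its ATP Km. Reactions were stopped with phosphoric acid and spotted onto P81 filters. Results are given as residual kinase activity.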

[4] = molecular target: Serine/threonine-protein kinase Nek6 (Homo sapiens) (UniProt Q9HC98); assay: Inhibition of recombinant NEK6 (unknown origin) assessed as residual activity using [gamma-33P]ATP as substrate at 1 uM; procedure, shortened: as §1
[5] = molecular target: Dual specificity mitogen-activated protein kinase kinase 6 (Homo sapiens) (UniProt P52564); assay: Inhibition of recombinant MKK6 (unknown origin) assessed as residual activity using [gamma-33P]ATP as substrate at 1 uM; procedure, shortened: as §1
[6] = molecular target: MAP/microtubule affinity-regulating kinase 4 (Homo sapiens) (UniProt Q96L34); assay: Inhibition of recombinant MARK4 (unknown origin) assessed as residual activity using [gamma-33P]ATP as substrate at 1 uM; procedure, shortened: as §1
[7] = molecular target: Serine/threonine-protein kinase MARK1 (Homo sapiens) (UniProt Q9P0L2); assay: Inhibition of recombinant MARK1 (unknown origin) assessed as residual activity using [gamma-33P]ATP as substrate at 1 uM; procedure, shortened: as §1
[8] = molecular target: Insulin receptor-related protein (Homo sapiens) (UniProt P14616); assay: Inhibition of recombinant IRR (unknown origin) assessed as residual activity using [gamma-33P]ATP as substrate at 1 uM
Procedure, shortened: (§3)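 Recombinant kinase panel screened at 1 µM in duplicate. Reactions started with [γ-33P]ATP (800 cpm/pmol) at 5, 20 or 50 µM, chosen to sit at or below each enzyme's ATP Km. Stopped with phosphoric acid and spotted onto P81 filters. Result given as residual kinase activity.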

[9] = molecular target: Insulin receptor (Homo sapiens) (UniProt P06213); assay: Inhibition of recombinant IR (unknown origin) assessed as residual activity using [gamma-33P]ATP as substrate at 1 uM; procedure, shortened: as §3
[10] = molecular target: Inhibitor of nuclear factor kappa-B kinase subunit epsilon (Homo sapiens) (UniProt Q14164); assay: Inhibition of recombinant IKKepsilon (unknown origin) assessed as residual activity using [gamma-33P]ATP as substrate at 1 uM; procedure, shortened: as §3
[11] = molecular target: Serine/threonine-protein kinase Chk2 (Homo sapiens) (UniProt O96017); assay: Inhibition of recombinant CHK2 (unknown origin) assessed as residual activity using [gamma-33P]ATP as substrate at 1 uM; procedure, shortened: as §3
[12] = molecular target: Homeodomain-interacting protein kinase 3 (Homo sapiens) (UniProt Q9H422); assay: Inhibition of recombinant HIPK3 (unknown origin) assessed as residual activity using [gamma-33P]ATP as substrate at 1 uM; procedure, shortened: as §3
[13] = molecular target: Ephrin type-B receptor 2 (Homo sapiens) (UniProt P29323); assay: Inhibition of recombinant EPH-B2 (unknown origin) assessed as residual activity using [gamma-33P]ATP as substrate at 1 uM; procedure, shortened: as §3
[14] = molecular target: Ephrin type-B receptor 1 (Homo sapiens) (UniProt P54762); assay: Inhibition of recombinant EPH-B1 (unknown origin) assessed as residual activity using [gamma-33P]ATP as substrate at 1 uM; procedure, shortened: as §3
[15] = molecular target: Dual specificity protein kinase TTK (Homo sapiens) (UniProt P33981); assay: Inhibition of recombinant TTK (unknown origin) assessed as residual activity using [gamma-33P]ATP as substrate at 1 uM; procedure, shortened: as §2
[16] = molecular target: Serine/threonine-protein kinase TAO1 (Homo sapiens) (UniProt Q7L7X3); assay: Inhibition of recombinant TAO1 (unknown origin) assessed as residual activity using [gamma-33P]ATP as substrate at 1 uM; procedure, shortened: as §2
[17] = molecular target: SRSF protein kinase 1 (Homo sapiens) (UniProt Q96SB4); assay: Inhibition of recombinant SRPK1 (unknown origin) assessed as residual activity using [gamma-33P]ATP as substrate at 1 uM; procedure, shortened: as §2
[18] = molecular target: Proto-oncogene tyrosine-protein kinase Src (Homo sapiens) (UniProt P12931); assay: Inhibition of recombinant SRC (unknown origin) assessed as residual activity using [gamma-33P]ATP as substrate at 1 uM; procedure, shortened: as §2
[19] = molecular target: Receptor-interacting serine/threonine-protein kinase 2 (Homo sapiens) (UniProt O43353); assay: Inhibition of recombinant RIPK2 (unknown origin) assessed as residual activity using [gamma-33P]ATP as substrate at 1 uM; procedure, shortened: as §1
[20] = molecular target: Protein kinase C alpha type (Homo sapiens) (UniProt P17252); assay: Inhibition of recombinant PKCalpha (unknown origin) assessed as residual activity using [gamma-33P]ATP as substrate at 1 uM; procedure, shortened: as §1
[21] = molecular target: Dual specificity tyrosine-phosphorylation-regulated kinase 3 (Homo sapiens) (UniProt O43781); assay: Inhibition of recombinant DYRK3 (unknown origin) assessed as residual activity using [gamma-33P]ATP as substrate at 1 uM; procedure, shortened: as §3
[22] = molecular target: Dual specificity tyrosine-phosphorylation-regulated kinase 1A (Homo sapiens) (UniProt Q13627); assay: Inhibition of recombinant DYRK1A (unknown origin) assessed as residual activity using [gamma-33P]ATP as substrate at 1 uM; procedure, shortened: as §3
[23] = molecular target: Cyclin-dependent kinase 2/cyclin A (Homo sapiens) (UniProt P24941+P20248+P78396); assay: Inhibition of recombinant CDK2/cyclin A (unknown origin) assessed as residual activity using [gamma-33P]ATP as substrate at 1 uM; type: protein-complex assay
Procedure, shortened: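 CDK2/cyclin A included in the radiometric panel at 1 µM in duplicate. Reactions started with [γ-33P]ATP (800 cpm/pmol) at 5, 20 or 50 µM, at or below the enzyme's ATP Km. Stopped with phosphoric acid, spotted onto P81 filters; result given as residual kinase activity.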

[24] = molecular target: Mitogen-activated protein kinase kinase kinase 5 (Homo sapiens) (UniProt Q99683); assay: Inhibition of recombinant ASK1 (unknown origin) assessed as residual activity using [gamma-33P]ATP as substrate at 1 uM; procedure, shortened: as §3
[25] = molecular target: 5'-AMP-activated protein kinase catalytic subunit alpha-2 (Homo sapiens) (UniProt P54646); assay: Inhibition of recombinant AMPK (unknown origin) assessed as residual activity using [gamma-33P]ATP as substrate at 1 uM; procedure, shortened: as §3
[26] = molecular target: Tyrosine-protein kinase ABL1 (Homo sapiens) (UniProt P00519); assay: Inhibition of recombinant ABL (unknown origin) assessed as residual activity using [gamma-33P]ATP as substrate at 1 uM; procedure, shortened: as §3
Sequence of Tyrosine-protein kinase ABL1 (Homo sapiens) (P00519 whole entry): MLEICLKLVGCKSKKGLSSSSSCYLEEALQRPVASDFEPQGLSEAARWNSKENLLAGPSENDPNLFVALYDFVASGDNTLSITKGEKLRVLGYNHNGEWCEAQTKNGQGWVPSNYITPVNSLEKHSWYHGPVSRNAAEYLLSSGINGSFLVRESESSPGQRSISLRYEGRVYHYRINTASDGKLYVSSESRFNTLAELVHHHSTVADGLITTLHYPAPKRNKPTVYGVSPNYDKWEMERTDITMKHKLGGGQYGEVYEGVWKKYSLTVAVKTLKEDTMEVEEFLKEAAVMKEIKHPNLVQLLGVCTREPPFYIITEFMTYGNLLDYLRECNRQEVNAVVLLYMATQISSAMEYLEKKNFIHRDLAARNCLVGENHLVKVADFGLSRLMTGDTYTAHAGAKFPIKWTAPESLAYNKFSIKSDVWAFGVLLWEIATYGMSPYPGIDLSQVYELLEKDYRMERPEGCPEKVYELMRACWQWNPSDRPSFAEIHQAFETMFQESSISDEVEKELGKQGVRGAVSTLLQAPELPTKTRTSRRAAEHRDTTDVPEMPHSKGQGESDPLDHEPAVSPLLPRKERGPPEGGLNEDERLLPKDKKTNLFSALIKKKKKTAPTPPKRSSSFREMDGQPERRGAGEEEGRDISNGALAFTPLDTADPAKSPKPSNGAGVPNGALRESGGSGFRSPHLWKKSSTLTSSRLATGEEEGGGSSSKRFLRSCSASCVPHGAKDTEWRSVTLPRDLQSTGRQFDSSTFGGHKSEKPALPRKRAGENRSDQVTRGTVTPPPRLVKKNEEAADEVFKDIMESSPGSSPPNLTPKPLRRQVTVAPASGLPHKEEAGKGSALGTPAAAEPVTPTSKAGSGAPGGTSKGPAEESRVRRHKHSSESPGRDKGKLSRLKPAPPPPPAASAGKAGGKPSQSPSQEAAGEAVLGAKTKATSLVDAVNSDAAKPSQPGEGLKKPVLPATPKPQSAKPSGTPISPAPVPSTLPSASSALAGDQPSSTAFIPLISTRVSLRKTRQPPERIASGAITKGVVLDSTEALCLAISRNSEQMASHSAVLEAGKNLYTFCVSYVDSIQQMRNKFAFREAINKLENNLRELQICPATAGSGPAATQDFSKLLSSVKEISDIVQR

Sequence of Serine/threonine-protein kinase Nek6 (Homo sapiens) (Q9HC98 whole entry): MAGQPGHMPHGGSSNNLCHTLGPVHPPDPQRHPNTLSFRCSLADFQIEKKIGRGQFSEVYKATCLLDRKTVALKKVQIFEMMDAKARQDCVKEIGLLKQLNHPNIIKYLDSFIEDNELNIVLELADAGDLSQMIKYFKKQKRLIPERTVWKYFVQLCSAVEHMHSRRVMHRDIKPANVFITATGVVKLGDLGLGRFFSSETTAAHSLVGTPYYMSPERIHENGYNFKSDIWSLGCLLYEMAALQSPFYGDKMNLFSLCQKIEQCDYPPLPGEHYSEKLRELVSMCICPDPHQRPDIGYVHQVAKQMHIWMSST
Sequence of Receptor-interacting serine/threonine-protein kinase 2 (Homo sapiens) (O43353 whole entry): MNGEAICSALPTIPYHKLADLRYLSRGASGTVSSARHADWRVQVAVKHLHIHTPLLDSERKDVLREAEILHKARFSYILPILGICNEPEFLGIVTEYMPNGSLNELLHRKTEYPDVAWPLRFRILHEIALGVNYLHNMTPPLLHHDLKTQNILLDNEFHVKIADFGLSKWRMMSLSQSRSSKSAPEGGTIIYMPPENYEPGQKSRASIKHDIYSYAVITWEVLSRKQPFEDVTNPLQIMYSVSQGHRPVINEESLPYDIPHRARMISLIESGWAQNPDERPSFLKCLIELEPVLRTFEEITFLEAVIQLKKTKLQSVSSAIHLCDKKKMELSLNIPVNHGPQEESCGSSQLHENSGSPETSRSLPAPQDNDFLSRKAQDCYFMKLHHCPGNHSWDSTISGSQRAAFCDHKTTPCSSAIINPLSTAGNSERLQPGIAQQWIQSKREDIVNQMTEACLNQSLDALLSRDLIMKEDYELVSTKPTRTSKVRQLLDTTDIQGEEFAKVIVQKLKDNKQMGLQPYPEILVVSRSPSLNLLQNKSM
Sequence of MAP/microtubule affinity-regulating kinase 4 (Homo sapiens) (Q96L34 whole entry): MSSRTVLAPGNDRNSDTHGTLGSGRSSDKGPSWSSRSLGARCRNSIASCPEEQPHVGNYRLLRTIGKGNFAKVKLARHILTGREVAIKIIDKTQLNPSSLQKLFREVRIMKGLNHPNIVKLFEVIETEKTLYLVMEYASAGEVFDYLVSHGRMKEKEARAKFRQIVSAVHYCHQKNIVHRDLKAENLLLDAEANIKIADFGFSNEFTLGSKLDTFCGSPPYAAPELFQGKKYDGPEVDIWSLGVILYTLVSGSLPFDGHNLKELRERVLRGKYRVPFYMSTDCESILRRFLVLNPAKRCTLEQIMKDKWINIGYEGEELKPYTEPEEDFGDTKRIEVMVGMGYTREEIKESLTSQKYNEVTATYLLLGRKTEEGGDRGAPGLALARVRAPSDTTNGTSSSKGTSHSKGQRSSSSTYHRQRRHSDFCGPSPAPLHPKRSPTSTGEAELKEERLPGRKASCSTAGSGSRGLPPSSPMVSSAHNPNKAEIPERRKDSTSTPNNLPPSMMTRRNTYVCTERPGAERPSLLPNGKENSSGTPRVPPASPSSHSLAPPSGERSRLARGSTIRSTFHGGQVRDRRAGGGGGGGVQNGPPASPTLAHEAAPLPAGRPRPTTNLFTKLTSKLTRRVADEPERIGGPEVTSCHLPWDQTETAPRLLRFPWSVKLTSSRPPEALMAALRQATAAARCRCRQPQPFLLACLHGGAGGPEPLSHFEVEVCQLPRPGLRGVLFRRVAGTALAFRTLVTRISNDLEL
Sequence of Serine/threonine-protein kinase Chk2 (Homo sapiens) (O96017 whole entry): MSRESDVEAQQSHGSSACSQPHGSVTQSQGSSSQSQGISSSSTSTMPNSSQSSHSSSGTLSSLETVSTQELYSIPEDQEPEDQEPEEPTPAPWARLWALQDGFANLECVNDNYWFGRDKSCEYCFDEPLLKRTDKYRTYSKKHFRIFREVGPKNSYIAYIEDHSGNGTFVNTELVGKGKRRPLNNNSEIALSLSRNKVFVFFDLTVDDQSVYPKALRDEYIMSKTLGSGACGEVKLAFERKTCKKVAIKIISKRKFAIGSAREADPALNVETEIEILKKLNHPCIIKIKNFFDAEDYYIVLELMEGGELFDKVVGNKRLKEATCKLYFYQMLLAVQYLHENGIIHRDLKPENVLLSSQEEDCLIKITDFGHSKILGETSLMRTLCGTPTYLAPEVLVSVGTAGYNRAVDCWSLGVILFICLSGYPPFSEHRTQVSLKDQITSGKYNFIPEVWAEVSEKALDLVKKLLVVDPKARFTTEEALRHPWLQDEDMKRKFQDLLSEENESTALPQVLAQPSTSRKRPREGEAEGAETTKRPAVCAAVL
Sequence of Dual specificity protein kinase TTK (Homo sapiens) (P33981 whole entry): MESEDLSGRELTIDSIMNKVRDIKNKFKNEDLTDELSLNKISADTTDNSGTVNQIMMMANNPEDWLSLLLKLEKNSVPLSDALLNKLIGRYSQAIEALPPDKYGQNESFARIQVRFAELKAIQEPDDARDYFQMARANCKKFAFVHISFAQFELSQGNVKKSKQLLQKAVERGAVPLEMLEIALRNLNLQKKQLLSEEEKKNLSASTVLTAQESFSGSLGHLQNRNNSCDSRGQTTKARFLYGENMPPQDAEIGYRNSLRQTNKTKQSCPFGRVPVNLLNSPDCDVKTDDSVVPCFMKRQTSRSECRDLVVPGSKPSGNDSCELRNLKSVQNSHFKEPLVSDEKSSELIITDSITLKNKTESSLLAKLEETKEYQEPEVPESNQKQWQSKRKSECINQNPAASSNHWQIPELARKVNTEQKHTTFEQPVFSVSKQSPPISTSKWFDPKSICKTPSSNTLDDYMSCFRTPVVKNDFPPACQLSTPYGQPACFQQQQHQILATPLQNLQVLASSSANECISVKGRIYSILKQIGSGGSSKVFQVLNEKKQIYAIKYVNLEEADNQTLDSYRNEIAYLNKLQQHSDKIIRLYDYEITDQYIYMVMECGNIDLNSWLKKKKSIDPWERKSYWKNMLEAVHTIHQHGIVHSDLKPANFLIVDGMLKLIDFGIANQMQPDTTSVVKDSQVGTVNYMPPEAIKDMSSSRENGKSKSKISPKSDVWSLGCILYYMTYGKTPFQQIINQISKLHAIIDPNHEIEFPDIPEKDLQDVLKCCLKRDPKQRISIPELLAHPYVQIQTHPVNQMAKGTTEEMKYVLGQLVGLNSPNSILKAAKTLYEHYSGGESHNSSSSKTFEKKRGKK
Sequence of Serine/threonine-protein kinase MARK1 (Homo sapiens) (Q9P0L2 whole entry, looked up): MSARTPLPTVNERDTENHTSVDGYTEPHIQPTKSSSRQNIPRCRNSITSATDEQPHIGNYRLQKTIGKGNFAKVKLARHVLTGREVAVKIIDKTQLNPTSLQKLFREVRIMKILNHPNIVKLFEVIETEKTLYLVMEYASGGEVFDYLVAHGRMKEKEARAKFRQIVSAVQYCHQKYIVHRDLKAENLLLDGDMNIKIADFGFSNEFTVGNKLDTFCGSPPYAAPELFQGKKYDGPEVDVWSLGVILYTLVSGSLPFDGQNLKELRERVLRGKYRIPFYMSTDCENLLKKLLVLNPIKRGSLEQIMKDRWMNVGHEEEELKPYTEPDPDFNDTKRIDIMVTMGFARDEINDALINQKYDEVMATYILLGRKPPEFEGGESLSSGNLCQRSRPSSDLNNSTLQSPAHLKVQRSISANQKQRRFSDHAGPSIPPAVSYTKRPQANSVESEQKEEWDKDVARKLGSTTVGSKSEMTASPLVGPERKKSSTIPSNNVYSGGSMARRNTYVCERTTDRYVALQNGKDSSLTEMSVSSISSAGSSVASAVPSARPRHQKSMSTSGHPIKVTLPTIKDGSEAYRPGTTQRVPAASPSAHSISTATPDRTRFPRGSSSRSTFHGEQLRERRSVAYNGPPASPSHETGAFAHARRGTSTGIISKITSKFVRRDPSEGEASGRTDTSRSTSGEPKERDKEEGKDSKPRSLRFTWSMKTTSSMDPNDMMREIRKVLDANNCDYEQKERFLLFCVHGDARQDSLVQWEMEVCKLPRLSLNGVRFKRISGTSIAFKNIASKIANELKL

| Activity [1] [%] | Activity [2] [%] | Activity [3] [%] | Activity [4] [%] | Activity [5] [%] | Activity [6] [%] | Activity [7] [%] | Activity [8] [%] | Activity [9] [%] | Activity [10] [%] | Activity [11] [%] | Activity [12] [%] | Activity [13] [%] | Activity [14] [%] | Activity [15] [%] | Activity [16] [%] | Activity [17] [%] | Activity [18] [%] | Activity [19] [%] | Activity [20] [%] | SMILES | further results |
| --- | --- | --- | --- | --- | --- | --- | --- | --- | --- | --- | --- | --- | --- | --- | --- | --- | --- | --- | --- | --- | --- |
| 15 | 45 | 64 | 95 | 72 | 38 | 31 | 19 | 5 | 66 | 59 | 38 | 2 | 8 | 40 | 9 | 22 | 22 | 72 | 71 | CC[C@H](CO)Nc1nc(NC(=N)N)c2ncn(C(C)C)c2n1 | Activity [21]: 18%; Activity [22]: 1%; Activity [23]: 5%; Activity [24]: 100%; Activity [25]: 29%; Activity [26]: 5% |
| 12 | 38 | 66 | 85 | 88 | 29 | 39 | 16 | 3 | 52 | 42 | 24 | 2 | 7 | 32 | 9 | 14 | 6 | 76 | 68 | CC[C@@H](CO)Nc1nc(NC(=N)N)c2ncn(C(C)C)c2n1 | Activity [21]: 11%; Activity [22]: 1%; Activity [23]: 7%; Activity [24]: 81%; Activity [25]: 22%; Activity [26]: 6% |
